Columns and labels:
MCF-7 cells = assay: In situ probe labeling with in-gel TAMRA fluorescence, MCF-7; type: cell-based, human; conditions: 100 μM competitor, 10 μM probe 4, UV irradiation
Outline: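 MCF-7 cells (RPMI 1640, 10% FCS) at 80–90% confluence were washed and put in serum-free medium. They got 10 μM probe for 1 h at 37 °C, with 100 μM competitor, then 1 h of 365 nm UV. Lysis in RIPA plus protease inhibitors. SDS-PAGE, fluorescence scan, SYPRO Ruby loading control.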

DNMT = DNMT inhibition; type: biochemical; conditions: Supporting Information Graph SI-1
KHMTs = assay: KHMT inhibition; type: biochemical; conditions: Supporting Information Graph SI-1
recombinant HSP90α = type: binding; conditions: at 50 μM
recombinant GRP94 = type: binding; conditions: at 50 μM
PRMTs = assay: PRMT inhibition; type: biochemical; conditions: Supporting Information Graph SI-1
[1] = test system: K-562, KG-1, MOLM-13, and WM-266–4 cells; assay: In situ probe labeling with in-gel TAMRA fluorescence, other cancer cell lines; type: cell-based, human; conditions: K-562, KG-1, MOLM-13, WM-266–4 cells, 1 h treatment with 10 μM probe, triplicate
Outline: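 Cell media: K-562 in RPMI 1640 with 10% FCS, KG-1 and MOLM-13 with 20% FCS, WM-266–4 in EMEM with 10% FCS. Cells were treated in serum-free medium, in triplicate, with 10 μM probe, control probe or 1% DMSO for 1 h at 37 °C. UV at 365 nm for 1 h, then RIPA lysis. Click with TAMRA-biotin-azide/CuSO4/TCEP/TBTA, SDS-PAGE, in-gel fluorescence, SYPRO Ruby loading control.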

binding to HSP90α (recombinant HSP90α) | binding to GRP94 (recombinant GRP94) | Structure (SMILES) | labeling of probe 4 after competition (MCF-7 cells) | activity against DNMT (DNMT) | activity against KHMTs (KHMTs) | activity against PRMTs (PRMTs) | labeling of band at 100 kDa / fluorescent labeling [1]
no significant binding | minor binding | COCn1cc(C(=O)NCC[C@H]2O[C@@H](n3cnc4c(N)ncnc43)[C@H](O)[C@@H]2O)c(N)nc1=O [Compound 1, 1-(Methoxymethyl)-N-((5′-deoxyadenosin-5′-yl)methyl)cytosine-5-carboxamide] | completely abolished | inactive | inactive | inactive | 
no significant binding | minor binding | Nc1nc(=O)n(COCc2ccccc2)cc1C(=O)NCC[C@H]1O[C@@H](n2cnc3c(N)ncnc32)[C@H](O)[C@@H]1O [Compound 2] | completely abolished | inactive | inactive | inactive | 
 |  | C#CCCCC(=O)Nc1ccc(C(=O)c2ccc(NC(=O)CCCCNC(=O)OC(C)(C)C)cc2)cc1 [Compound 5, N-(4-(4-(5-(Boc-amino)pentanamido)benzoyl)phenyl)hex-5-ynamide] |  |  |  |  | absence of fluorescent labeling
